Tests used:
3T3-L1 = assay: Insulin sensitizing activity in mouse 3T3L1 cells assessed as increase in glucose uptake at 10 ug/mL after 50 hrs […] relative to control; format: functional
How it was run: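 3T3-L1 cells were grown in high-glucose DMEM with 10% FBS and, at 90% confluence, differentiated with insulin, dexamethasone and IBMX. After 4 days they were replated, grown 2 days, then made insulin-resistant with low insulin and high dexamethasone for 4 days. Compounds were given in high-glucose medium for 50 h. Supernatant glucose was measured by kit at OD 490 nm, against normal and insulin-resistant controls, in duplicate or triplicate.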

[1] = target: T1, Tyrosine-protein phosphatase non-receptor type 1 (Homo sapiens) (UniProt P18031); assay: Inhibition of PTP1B (unknown origin) expressed in Escherichia coli expression system using p-nitrophenyl phosphate as substrate assessed as release of p-nitrophenol at 10 ug/mL incubated for 10 mins prior to substrate addition measured after 30 mins relative to control
T1 sequence (whole entry): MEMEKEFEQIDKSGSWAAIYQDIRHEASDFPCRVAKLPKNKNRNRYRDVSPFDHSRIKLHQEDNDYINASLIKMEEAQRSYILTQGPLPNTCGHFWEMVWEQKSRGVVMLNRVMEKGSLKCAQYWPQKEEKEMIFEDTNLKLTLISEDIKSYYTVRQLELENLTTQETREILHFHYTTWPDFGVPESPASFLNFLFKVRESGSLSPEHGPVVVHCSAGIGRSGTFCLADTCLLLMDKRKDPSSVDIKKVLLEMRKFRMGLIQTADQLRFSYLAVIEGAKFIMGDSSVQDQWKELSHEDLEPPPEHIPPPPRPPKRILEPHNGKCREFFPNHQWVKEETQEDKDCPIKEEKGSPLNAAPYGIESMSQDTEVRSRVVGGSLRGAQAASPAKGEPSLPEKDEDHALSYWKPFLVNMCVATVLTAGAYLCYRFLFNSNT
How it was run: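 Native PTP1B was expressed in E. coli, purified, and diluted in 25 mM HEPES, 50 mM NaCl, 2.5 mM EDTA, 0.1% BSA, pH 7.2. Compounds were dissolved in DMSO and preincubated with enzyme in buffer A (50 mM HEPES, 2.5 mM EDTA, pH 7.0) for 10 min at 37 °C. pNPP was then added for 30 min at 37 °C.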

[2] = target: Tyrosine-protein phosphatase non-receptor type 1 (Homo sapiens) (UniProt P18031); conditions: 100 ug/mL
[3] = target: T2, Tyrosine-protein phosphatase non-receptor type 1 (Homo sapiens, UniProt P18031); assay: Inhibition of PTP1B (unknown origin) expressed in Escherichia coli expression system using p-nitrophenyl phosphate as substrate assessed as release of p-nitrophenol incubated for 10 mins prior to substrate addition measured after 30 mins
T2 sequence (P18031 whole entry): T1 sequence (whole entry)
How it was run: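 Native PTP1B purified from E. coli, diluted in 25 mM HEPES, 50 mM NaCl, 2.5 mM EDTA, 0.1% BSA, pH 7.2; inhibitors in DMSO. Enzyme and inhibitor preincubated at 37 °C in 50 mM HEPES, 2.5 mM EDTA, pH 7.0. pNPP then added; stopped after 30 min with 2 M Na2CO3; A405 read. Inhibition from OD against blank and no-inhibitor controls; means of three experiments.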

| Compound | Activity (3T3-L1) [%] | Imax [1] [%] | Imax [2] [%] | IC50 [3] [µM] |
| --- | --- | --- | --- | --- |
| CN(CCOc1ccc(CC2SC(=O)NC2=O)cc1)c1ccccn1 (stereo not given) [ROSIGLITAZONE] | 100 |  |  |  |
| CC1(C)CC[C@]2(C(=O)NCCCCCC(=O)O)CC[C@]3(C)C(=CC[C@@H]4[C@@]5(C)CC[C@H](O)C(C)(C)[C@@H]5CC[C@]43C)[C@@H]2C1 |  | 14.3 |  |  |
| CC1(C)CC[C@@]23CC[C@]4(C)[C@@](OC2=O)([C@@H]3C1)[C@@H](O)C[C@@H]1[C@@]2(C)CC[C@H](O[C@H]3O[C@H](C(=O)O)[C@@H](O)[C@H](O)[C@@H]3O)C(C)(C)[C@@H]2CC[C@]14C |  | 3.72 |  |  |
| SODIUM ORTHOVANAD |  |  | 100 |  |
| COC(=O)CCCCCNC(=O)[C@]12CCC(C)(C)C[C@H]1C1=CC[C@@H]3[C@@]4(C)CC[C@H](O[C@@H]5O[C@H](C(=O)OC)[C@@H](O)[C@H](O)[C@H]5O)C(C)(C)[C@@H]4CC[C@@]3(C)[C@]1(C)CC2 | 28.29 | 36.7 |  |  |
| COC(=O)CCCCCNC(=O)[C@]12CCC(C)(C)C[C@H]1C1=CC[C@@H]3[C@@]4(C)CC[C@H](O[C@@H]5O[C@H](CO)[C@@H](O[C@@H]6O[C@H](CO)[C@H](O)[C@H](O)[C@H]6O)[C@H](O)[C@H]5O)C(C)(C)[C@@H]4CC[C@@]3(C)[C@]1(C)CC2 |  | 3.87 |  |  |
| CC(=O)N[C@H]1[C@H]([C@H](O)[C@H](O)CO)O[C@@](O[C@H]2CC[C@]3(C)[C@H]4CC=C5[C@@H]6CC(C)(C)CC[C@]6(C(=O)NCCCCCC(=O)O)CC[C@@]5(C)[C@]4(C)CC[C@H]3C2(C)C)(C(=O)O)C[C@@H]1O | -16.69 | 46 |  |  |
| CC1(C)CC[C@]2(C(=O)NCCCCCC(=O)O)CC[C@]3(C)C(=CC[C@@H]4[C@@]5(C)CC[C@H](O[C@@H]6O[C@H](C(=O)O)[C@@H](O)[C@H](O)[C@H]6O)C(C)(C)[C@@H]5CC[C@]43C)[C@@H]2C1 | 21.52 | 72 |  | 0.56 |
| CC1(C)CC[C@@]23CC[C@]4(C)[C@@](OC2=O)([C@@H]3C1)[C@@H](O)C[C@@H]1[C@@]2(C)CC[C@H](O[C@@H]3O[C@H](CO)[C@@H](O[C@@H]5O[C@H](CO)[C@H](O)[C@H](O)[C@H]5O)[C@H](O)[C@H]3O)C(C)(C)[C@@H]2CC[C@]14C |  | 2.55 |  |  |
| CC1(C)CC[C@@]23CC[C@]4(C)[C@@](OC2=O)([C@@H]3C1)[C@@H](O)C[C@@H]1[C@@]2(C)CC[C@H](O[C@H]3O[C@H](CO)[C@@H](O)[C@H](O)[C@@H]3O)C(C)(C)[C@@H]2CC[C@]14C |  | 2.9 |  |  |
| C[C@@H]1O[C@@H](O[C@H]2CC[C@]3(C)[C@H]4C[C@H](O)[C@]56OC(=O)[C@@]7(CCC(C)(C)C[C@H]75)CC[C@@]6(C)[C@]4(C)CC[C@H]3C2(C)C)[C@@H](O)[C@H](O)[C@@H]1O |  | -1.55 |  |  |
| CC1(C)CC[C@]2(C(=O)NCCCCCC(=O)O)CC[C@]3(C)C(=CC[C@@H]4[C@@]5(C)CC[C@H](O[C@@H]6O[C@H](CO)[C@@H](O[C@@H]7O[C@H](CO)[C@H](O)[C@H](O)[C@H]7O)[C@H](O)[C@H]6O)C(C)(C)[C@@H]5CC[C@]43C)[C@@H]2C1 | 39.13 | 83.7 |  | 9.21 |
| COC(=O)CCCCCNC(=O)[C@]12CCC(C)(C)C[C@H]1C1=CC[C@@H]3[C@@]4(C)CC[C@H](O[C@H]5O[C@H](C(=O)OC)[C@@H](O)[C@H](O)[C@@H]5O)C(C)(C)[C@@H]4CC[C@@]3(C)[C@]1(C)CC2 | 39.18 | 81.9 |  | 12.2 |
| CC1(C)CC[C@]2(C(=O)NCCCCCC(=O)O)CC[C@]3(C)C(=CC[C@@H]4[C@@]5(C)CC[C@H](O[C@@H]6O[C@H](CO)[C@@H](O)[C@H](O)[C@H]6O)C(C)(C)[C@@H]5CC[C@]43C)[C@@H]2C1 | 6.11 | 57.6 |  |  |
| COC(=O)CCCCCNC(=O)[C@]12CCC(C)(C)C[C@H]1C1=CC[C@@H]3[C@@]4(C)CC[C@H](O[C@@H]5O[C@@H](C)[C@@H](O)[C@@H](O)[C@@H]5O)C(C)(C)[C@@H]4CC[C@@]3(C)[C@]1(C)CC2 |  | 1.91 |  |  |
| COC(=O)CCCCCNC(=O)[C@]12CCC(C)(C)C[C@H]1C1=CC[C@@H]3[C@@]4(C)CC[C@H](O[C@@H]5O[C@H](CO)[C@@H](O)[C@H](O)[C@H]5O)C(C)(C)[C@@H]4CC[C@@]3(C)[C@]1(C)CC2 |  | 5.82 |  |  |
| C[C@@H]1O[C@@H](O[C@H]2CC[C@]3(C)[C@H]4CC=C5[C@@H]6CC(C)(C)CC[C@]6(C(=O)NCCCCCC(=O)O)CC[C@@]5(C)[C@]4(C)CC[C@H]3C2(C)C)[C@@H](O)[C@H](O)[C@@H]1O | 59.58 | 63.2 |  |  |
| COC(=O)CCCCCNC(=O)[C@]12CCC(C)(C)C[C@H]1C1=CC[C@@H]3[C@@]4(C)CC[C@H](O[C@H]5O[C@H](C(=O)O)[C@@H](O)[C@H](O)[C@@H]5O)C(C)(C)[C@@H]4CC[C@@]3(C)[C@]1(C)CC2 |  | 98.6 |  | 1.91 |
| CC(=O)N[C@H]1[C@H]([C@H](O)[C@H](O)CO)O[C@](O[C@H]2CC[C@]3(C)[C@H]4CC=C5[C@@H]6CC(C)(C)CC[C@]6(C(=O)NCCCCCC(=O)O)CC[C@@]5(C)[C@]4(C)CC[C@H]3C2(C)C)(C(=O)O)C[C@@H]1O | 10.31 | 69 |  |  |
| COC(=O)CCCCCNC(=O)[C@]12CCC(C)(C)C[C@H]1C1=CC[C@@H]3[C@@]4(C)CC[C@H](O[C@]5(C(=O)OC)C[C@H](O)[C@@H](NC(C)=O)[C@H]([C@H](O)[C@H](O)CO)O5)C(C)(C)[C@@H]4CC[C@@]3(C)[C@]1(C)CC2 | 9.54 | 56 |  |  |
| COC(=O)CCCCCNC(=O)[C@]12CCC(C)(C)C[C@H]1C1=CC[C@@H]3[C@@]4(C)CC[C@H](O[C@@]5(C(=O)OC)C[C@H](O)[C@@H](NC(C)=O)[C@H]([C@H](O)[C@H](O)CO)O5)C(C)(C)[C@@H]4CC[C@@]3(C)[C@]1(C)CC2 | -7.74 | 8.34 |  |  |
| COC(=O)CCCCCNC(=O)[C@]12CCC(C)(C)C[C@H]1C1=CC[C@@H]3[C@@]4(C)CC[C@H](O[C@@H]5O[C@H](C(=O)O)[C@@H](O)[C@H](O)[C@H]5O)C(C)(C)[C@@H]4CC[C@@]3(C)[C@]1(C)CC2 |  | 11.8 |  |  |
| COC(=O)CCCCCNC(=O)[C@]12CCC(C)(C)C[C@H]1C1=CC[C@@H]3[C@@]4(C)CC[C@H](O)C(C)(C)[C@@H]4CC[C@@]3(C)[C@]1(C)CC2 |  | 4.89 |  |  |
| CC1(C)CC[C@]2(C(=O)NCCCCCC(=O)O)CC[C@]3(C)C(=CC[C@@H]4[C@@]5(C)CC[C@H](O[C@H]6O[C@H](C(=O)O)[C@@H](O)[C@H](O)[C@@H]6O)C(C)(C)[C@@H]5CC[C@]43C)[C@@H]2C1 | 3.91 | 64.8 |  | 16.1 |
| CC1(C)CC[C@]2(C(=O)NCCCCCC(=O)O)CC[C@]3(C)C(=CC[C@@H]4[C@@]5(C)CC[C@H](O[C@H]6O[C@H](CO)[C@@H](O)[C@H](O)[C@@H]6O)C(C)(C)[C@@H]5CC[C@]43C)[C@@H]2C1 | 57.55 | 57 |  |  |
| CC1(C)CC[C@@]23CC[C@]4(C)[C@@](OC2=O)([C@@H]3C1)[C@@H](O)C[C@@H]1[C@@]2(C)CC[C@H](O[C@@H]3O[C@H](CO)[C@@H](O)[C@H](O)[C@H]3O)C(C)(C)[C@@H]2CC[C@]14C |  | 6 |  |  |
| CC1(C)CC[C@@]23CC[C@]4(C)[C@@](OC2=O)([C@@H]3C1)[C@@H](O)C[C@@H]1[C@@]2(C)CC[C@H](O[C@@H]3O[C@H](C(=O)O)[C@@H](O)[C@H](O)[C@H]3O)C(C)(C)[C@@H]2CC[C@]14C |  | 16.1 |  |  |
| COC(=O)CCCCCNC(=O)[C@]12CCC(C)(C)C[C@H]1C1=CC[C@@H]3[C@@]4(C)CC[C@H](O[C@H]5O[C@H](CO)[C@@H](O)[C@H](O)[C@@H]5O)C(C)(C)[C@@H]4CC[C@@]3(C)[C@]1(C)CC2 |  | 1.52 |  |  |

— ChEMBL document CHEMBL2375238, “Synthesis and biological evaluation of oleanolic acid derivatives as PTP1B inhibitors” (Eur J Med Chem, 2013)
